# Assay results from ChEMBL document CHEMBL1157578, “Design, synthesis, and biological evaluation of novel water-soluble triptolide derivatives: Antineoplastic activity against imatinib-resistant CML cells bearing T315I mutant Bcr-Abl” (Bioorg Med Chem, 2010).
# Active and inactive are the calls of the source. No cut-off for these calls is given here.
# Tests used:
# KBM5 [1] = assay: Cytotoxicity against human KBM5 cells harboring wild type Bcr-Abl at 0.001 to 17 uM after 72 hrs by MTS assay; assay type: functional, cell-based
# How it was run: (§1)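 KBM5 (wild-type p210 Bcr-Abl) or KBM5-T315I cells in IMDM + 10% heat-inactivated FCS. The T315I subline was kept in 1 µM imatinib, removed 2–3 days before assay. Cells incubated 72 h with increasing concentrations. Viability by MTS at 490 nm, as percent of control; IC50 from dose–response curves.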
# [2] = Cytotoxicity against imatinib-resistant human KBM5 cells harboring Bcr-Abl T315I mutant after 72 hrs by MTS assay; assay type: functional, cell-based; settings: KBM5, 72 h; how it was run: as §1
# [3] = Aqueous solubility in water; assay type: physicochemical; settings: buffer
# KBM5 [4] = assay: Cytotoxicity against imatinib-resistant human KBM5 cells harboring Bcr-Abl T315I mutant at 0.001 to 17 uM after 72 hrs by MTS assay; assay type: functional, cell-based; how it was run: as §1
# [5] = Cytotoxicity against human KBM5 cells harboring wild type Bcr-Abl after 72 hrs by MTS assay; assay type: functional, cell-based; settings: KBM5, 72 h; how it was run: as §1
# MEF = assay: Cytotoxicity against MEF after 72 hrs by MTS assay; assay type: cell-based; settings: Mus musculus
# How it was run: (§2)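 MEF and NHFB fibroblasts cultured in DMEM + 10% FCS. Exposed to increasing concentrations for 72 h. Viability by MTS reagent, optical density at 490 nm.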
# [6] = Cytotoxicity against NHFB after 72 hrs by MTS assay; design: species or system Homo sapiens; how it was run: as §2
# [7] = Cytotoxicity against mouse 32D cells harboring wild type Bcr-Abl after 72 hrs by MTS assay; assay type: functional, cell-based
# How it was run: (§3)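 32D myeloid cells stably expressing wild-type or T315I Bcr-Abl, maintained in RPMI 1640 + 10% FBS. Treated with increasing concentrations for 72 h. Viability by MTS, optical density at 490 nm.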
# [8] = Cytotoxicity against imatinib-resistant mouse 32D cells harboring Bcr-Abl T315I mutant after 72 hrs by MTS assay; assay type: functional, cell-based; how it was run: as §3
# [9] = Downregulation of Bcr-Abl mRNA level in human KBM5 cells harboring wild type Bcr-Abl at 50 to 100 nM after 18 hrs by semi-quantitative RT-PCR analysis; assay type: functional, cell-based
# How it was run: (§4)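 KBM5 and KBM5-T315I cells exposed to 50 or 100 nM, or control medium, for 18 h. Bcr-Abl and GAPDH mRNA measured by semi-quantitative RT-PCR; products run on 1% agarose and stained with ethidium bromide.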
# HCT-116 = assay: Inhibition of RNA polymerase 2 in human HCT116 cells assessed as decrease in polymerase 2 phosphorylation at 50 to 100 nM after 18 hrs by Western blot analysis; assay type: cell-based
# DU-145 = assay: Inhibition of RNA polymerase 2 in human DU145 cells assessed as decrease in polymerase 2 phosphorylation at 50 to 100 nM after 18 hrs by Western blot analysis; assay type: cell-based
# [10] = Downregulation of Bcr-Abl protein level in mouse 32D cells harboring Bcr-Abl T315I mutant after 18 hrs by Western blot analysis; assay type: functional, cell-based
# How it was run: (§5)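 Cells exposed for 18 h at the indicated concentrations. Whole-cell lysates made in RIPA buffer with phosphatase and protease inhibitors. Western blot for Bcr-Abl (c-Abl C-19), phospho-c-Abl Y245, phospho-RNA polymerase II, PARP, and actin as loading control.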
# KBM5 [11] = assay: Inhibition of RNA polymerase 2 in human KBM5 cells harboring wild type Bcr-Abl assessed as decrease in polymerase 2 phosphorylation after 18 hrs by Western blot analysis; assay type: cell-based; how it was run: as §5
# [12] = Downregulation of Bcr-Abl protein level in human KBM5 cells harboring wild type Bcr-Abl after 18 hrs by Western blot analysis; assay type: functional, cell-based; how it was run: as §5
# [13] = Downregulation of Bcr-Abl mRNA level in human KBM5 cells harboring Bcr-Abl T315I mutant at 50 to 100 nM after 18 hrs by semi-quantitative RT-PCR analysis; assay type: functional, cell-based; how it was run: as §4
# KBM5 [14] = assay: Induction of apoptosis in human KBM5 cells harboring wild type Bcr-Abl assessed as PARP cleavage at 50 to 100 uM after 18 hrs by Western blot analysis; assay type: functional, cell-based
# HeLa = assay: Inhibition of RNA polymerase 2 in human HeLa cells assessed as decrease in polymerase 2 phosphorylation at 50 to 100 nM after 18 hrs by Western blot analysis; assay type: cell-based
# KBM5 [15] = assay: Induction of apoptosis in human KBM5 cells harboring Bcr-Abl T315I mutant assessed as PARP cleavage at 50 to 100 uM after 18 hrs by Western blot analysis; assay type: functional, cell-based
# [16] = Downregulation of Bcr-Abl protein level in human KBM5 cells harboring Bcr-Abl T315I mutant after 18 hrs by Western blot analysis; assay type: functional, cell-based; how it was run: as §5
# KBM5 [17] = assay: Inhibition of RNA polymerase 2 in human KBM5 cells harboring Bcr-Abl T315I mutant assessed as decrease in polymerase 2 phosphorylation after 18 hrs by Western blot analysis; assay type: cell-based; how it was run: as §5
# [18] = Downregulation of Bcr-Abl protein level in mouse 32D cells harboring wild type Bcr-Abl after 18 hrs by Western blot analysis; assay type: functional, cell-based; how it was run: as §5
SMILES,Activity (KBM5 [1]),IC50 [2],solubility [3],Activity (KBM5 [4]),IC50 [5],other results
CC(C)[C@]12O[C@H]1[C@@H]1O[C@@]13[C@H]1CCC4=C(COC4=O)[C@@H]1C[C@@H]1O[C@@]13[C@@H]2OC(=O)CNc1nccc(-c2cccnc2)n1,Active,0.214 µM,Soluble,Active,0.297 µM,
CC(C)[C@]12O[C@H]1[C@@H]1O[C@@]13[C@H]1CCC4=C(COC4=O)[C@@H]1C[C@@H]1O[C@@]13[C@@H]2OC(=O)CNc1ccc(Cl)cc1,inactive,0.734 µM,,inactive,5.02 µM,
CC(C)[C@]12O[C@H]1[C@@H]1O[C@@]13[C@H]1CCC4=C(COC4=O)[C@@H]1C[C@@H]1O[C@@]13[C@@H]2OC(=O)CN1CCNCC1,Active,0.548 µM,Soluble,Active,0.496 µM,
CNCC(=O)O[C@@H]1[C@@]2(C(C)C)O[C@H]2[C@@H]2O[C@@]23[C@H]2CCC4=C(COC4=O)[C@@H]2C[C@@H]2O[C@]213,Active,0.308 µM,Soluble,Active,0.348 µM,
COC(=O)[C@H](C)NCC(=O)O[C@@H]1[C@@]2(C(C)C)O[C@H]2[C@@H]2O[C@@]23[C@H]2CCC4=C(COC4=O)[C@@H]2C[C@@H]2O[C@]213,Active,0.0142 µM,Soluble,Active,0.0186 µM,
CCCCCCCCCCCCNCC(=O)O[C@@H]1[C@@]2(C(C)C)O[C@H]2[C@@H]2O[C@@]23[C@H]2CCC4=C(COC4=O)[C@@H]2C[C@@H]2O[C@]213,inactive,1.04 µM,,inactive,5.42 µM,
CC(C)[C@]12O[C@H]1[C@@H]1O[C@@]13[C@H]1CCC4=C(COC4=O)[C@@H]1C[C@@H]1O[C@@]13[C@@H]2OC(=O)CNCCN,Active,0.95 µM,Soluble,Active,0.774 µM,
CC(C)[C@]12O[C@H]1[C@@H]1O[C@@]13[C@H]1CCC4=C(COC4=O)[C@@H]1C[C@@H]1O[C@@]13[C@@H]2OC(=O)CCl,Active,,,Active,,
CC(C)[C@]12O[C@H]1[C@@H]1O[C@@]13[C@H]1CCC4=C(COC4=O)[C@@H]1C[C@@H]1O[C@@]13[C@@H]2OC(=O)CN(CCO)CCO,inactive,1.55 µM,,inactive,2.8 µM,
CC(C)[C@]12O[C@H]1[C@@H]1O[C@]13[C@]1(O[C@H]1C[C@H]1C4=C(CC[C@@]13C)C(=O)OC4)[C@@H]2O [TRIPTOLIDE],Active,0.0083 µM,Insoluble,Active,0.0103 µM,IC50 (MEF): 9.2 µM; IC50 [6]: 8.8 µM; IC50 [7]: 0.032 µM; IC50 [8]: 0.034 µM
CC(C)[C@]12O[C@H]1[C@@H]1O[C@@]13[C@H]1CCC4=C(COC4=O)[C@@H]1C[C@@H]1O[C@@]13[C@@H]2OC(=O)CNCCO,Active,0.0197 µM,Soluble,Active,0.0182 µM,Activity [9]: Active; inhibition (HCT-116): Active; inhibition (DU-145): Active; Activity [10]: Dose-dependent effect; inhibition (KBM5 [11]): Dose-dependent effect; IC50 (MEF): 10.4 µM; Activity [12]: Dose-dependent effect; Activity [13]: Active; IC50 [6]: 10 µM; Activity (KBM5 [14]): Active; IC50 [7]: 0.061 µM; inhibition (HeLa): Active; Activity (KBM5 [15]): Active; Activity [16]: Dose-dependent effect; inhibition (KBM5 [17]): Dose-dependent effect; Activity [18]: Dose-dependent effect; IC50 [8]: 0.074 µM
CC(C)[C@]12O[C@H]1[C@@H]1O[C@@]13[C@H]1CCC4=C(COC4=O)[C@@H]1C[C@@H]1O[C@@]13[C@@H]2OC(=O)CN,,0.0117 µM,,,0.0192 µM,IC50 (MEF): 11.1 µM; IC50 [6]: 11.4 µM; IC50 [7]: 0.05 µM; IC50 [8]: 0.044 µM
CCN(CC)CC(=O)O[C@@H]1[C@@]2(C(C)C)O[C@H]2[C@@H]2O[C@@]23[C@H]2CCC4=C(COC4=O)[C@@H]2C[C@@H]2O[C@]213,Active,,Soluble,Active,0.078 µM,
